Screening results from PubChem BioAssay.
APJ antag: APJ receptor antagonism; P35414; CHO-K1 APJ beta-arrestin complementation, luminescence; inhibition, % at 20 µM; 330,000 compounds, 0.32% hits; AID 2521;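 active = inhibition above about 40% at 20 µM, limit read from the data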;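 also: cells challenged with 10 nM apelin-13 agonist together with compound; plate controls were apelin-13 plus DMSO wells for no effect and DMSO wells lacking apelin-13 for full effect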
CCR6 antagonist: antagonists of human CCR6 receptor; AID 493098; CHO-K1 CCR6 PathHunter beta-arrestin, luminescence, CCL20-stimulated; 340,000 compounds, 0.49% hits; P51684; inhibition, % at 20 µM;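 active = compounds whose inhibition of the agonist-driven luminescence signal at 20 µM reaches about 50%, limit read from the data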;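 also: cells stimulated with CCL20 at 14 nM final; plate controls were DMSO with CCL20 for no effect and DMSO without agonist for full effect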
Target sequence (P51684 whole entry, looked up): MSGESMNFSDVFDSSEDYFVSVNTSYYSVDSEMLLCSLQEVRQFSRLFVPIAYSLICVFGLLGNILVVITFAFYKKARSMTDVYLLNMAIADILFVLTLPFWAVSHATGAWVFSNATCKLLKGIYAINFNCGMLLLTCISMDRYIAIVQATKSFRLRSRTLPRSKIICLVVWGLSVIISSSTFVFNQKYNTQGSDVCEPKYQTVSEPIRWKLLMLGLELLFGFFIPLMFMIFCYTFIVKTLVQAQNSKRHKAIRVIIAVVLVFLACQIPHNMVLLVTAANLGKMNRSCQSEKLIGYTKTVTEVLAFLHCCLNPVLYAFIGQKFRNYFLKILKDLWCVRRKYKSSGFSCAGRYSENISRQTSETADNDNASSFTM
EBI2 block: EBI2 (human) antagonism | EBI2 beta-arrestin recruitment, luminescence, 7a,25-OHC stimulated | inhibition, % at 5 µM | AID 651636 | P32249 | 360,000 compounds, 0.81% hits; in the data active = inhibition above about 38%;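 also: enzyme fragment complementation signal reports receptor beta-arrestin coupling in cells; 0% = agonist plus DMSO wells and 100% = wells without agonist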
CXCR6 block: CXCR6 (human) receptor inhibition. O00574. CHO-K1 PathHunter CXCR6 beta-arrestin, luminescence. inhibition, % at 20 µM. 360,000 compounds, 0.36% hits; in the data active = inhibition above about 34%, passing the limit was not always enough;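 also: antagonist mode with CXCL16 agonist at 10 nM final; 0% = 10 nM CXCL16 with DMSO and 100% = unstimulated wells without agonist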
APJ ag: activates the human apelin receptor APJ | P35414 | AID 2520 | 330,000 compounds, 0.11% hits | CHO-K1 APJ PathHunter beta-arrestin, luminescence; 0% DMSO wells, 100% apelin | activation, % at 20 µM;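 active = activation more than six SD over the plate average, tested at 20 µM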;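 also: 0% = DMSO alone and 100% = apelin-13 at 10 nM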
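Test system: CHO-K1 APJ beta-arrestin complementation cell line. Amount: cell density 1000 per well. Controls: DMSO negative, 10 nM Apelin-13 positive. Signal: luminescent beta-gal fragment complementation, chemiluminescent substrate. Read-out basis: agonist-driven arrestin binding to APJ. Timing: compound stimulation 90 min at 25 °C, detection 60 min.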
Active calls of the source: *; . = no result given. An excerpt weighted towards active compounds, which were near 1.5% of everything screened.

SMILES | APJ antag | CCR6 antagonist | EBI2 block | CXCR6 block | APJ ag
COc1ccc(C(=O)/C=C2/C(=O)Nc3ccccc32)c(OC)c1 | 25 | 25 | 80* | 16 | 2
O=C(Nc1ccc(S(=O)(=O)N2CCCCC2)cc1)c1ccncc1 | 0 | 58* | -7 | -8 | 9
O=C(/C=C/c1ccc(Br)cc1)c1ccc(NC2=NCCCS2)cc1 | 8 | 21 | 78* | 5 | -6
Cc1ccc(S(=O)(=O)NC(=O)NC(C)Cc2ccccc2)cc1 (stereo unspecified) | -4 | 5 | 1 | -2 | -3
O=C(NNC(=S)Nc1ccc(Br)cc1)c1ccc(N2CCOCC2)c([N+](=O)[O-])c1 | 32 | 46 | 12 | 21 | -5
COc1ccc(C(c2nnnn2C(C)(C)C)N2CCN(C/C=C/c3ccccc3)CC2)cc1 (stereo unspecified) | . | . | 37 | 12 | .
COc1cc(/C=C/C(=O)NCCn2c(C)cc3ccccc32)cc(OC)c1OC | -3 | 7 | 9 | 0 | -1
CCCn1c2ccccc2c2nnc(SCC(=O)Nc3cc(C)on3)nc21 | 32 | 36 | 27 | 21 | -6
C=CCn1c(O)c(C2=c3ccccc3=NC2=O)c2ccccc21 | 27 | 91* | 11 | 72* | 4
CC1CC(C)CN(C(=O)COC(=O)/C=C/c2cccc([N+](=O)[O-])c2)C1 (stereo unspecified) | -10 | 8 | 0 | -19 | -2
COc1ccc(Nc2nnc(Cc3ccncc3)c3ccccc23)c(OC)c1 | -9 | 14 | 2 | -2 | 1
COc1ccc(C2=CC(=O)C[C@H](c3ccc4c(c3)OCO4)C2)cc1 | 1 | 15 | 41 | 5 | -5
O=Cc1ccc(O)c2ncccc12 | -3 | 45 | 3 | 47* | 0
CN(C)S(=O)(=O)c1ccc(C(=O)Nc2nc(-c3cccs3)cs2)cc1 | 1 | 10 | 77* | 2 | 0
CCOc1ccccc1N1C(=O)CC(Sc2n[nH]c(-c3ccccc3)n2)C1=O (stereo unspecified) | 4 | 70* | -12 | -8 | -2
N=c1c(C(=O)NCc2ccc(F)cc2)cc2c(=O)n3ccccc3nc2n1Cc1ccco1 | 49* | 33 | 2 | 23 | -6
Cn1cnnc1Sc1ccc(C(=O)NCCC(c2ccccc2)c2ccccc2)cc1[N+](=O)[O-] | 8 | 20 | 2 | -14 | -3
COC(=O)C1=C(CN2CCN(C)CC2)NC(=O)NC1c1cc(C)ccc1C (stereo unspecified) | 22 | -12 | -14 | -5 | 0
CCCC(=O)Nc1cc2c(cc1C(=O)c1ccccc1)OCCO2 | 18 | 12 | -5 | 8 | 0
C/C(=N\Nc1ccc(C(=O)c2c(C)cc3ccccn23)cc1[N+](=O)[O-])c1ccc(O)cc1 | 17 | 41 | 40 | 47* | -5
CCSc1nnc(C)c(=O)n1COC(=O)c1ccc(S(=O)(=O)N2CCCC2)cc1 | 1 | -11 | 1 | -4 | 3
CC1=NOC(=O)/C1=C\c1ccc(-c2ccc(Br)cc2)o1 | . | 76* | 4 | 41* | .
COc1cc(/C=C(\C#N)c2nc3ccc(C)cc3[nH]2)cc([N+](=O)[O-])c1O | . | 51* | 9 | 24 | .
O=CC(=O)c1ccccc1 | 12 | 76* | -7 | 34 | -3
CC(CCc1ccccc1)NC(=O)COC(=O)c1ccc(S(C)(=O)=O)c([N+](=O)[O-])c1 (stereo unspecified) | 5 | 50* | 10 | 31 | 7
SMILES | APJ antag | CCR6 antagonist | EBI2 block | CXCR6 block | APJ ag
O=C(CC[C@H]1O[C@@H](n2cnc3c(NC(=O)c4ccccc4)ncnc32)[C@H](O)[C@@H]1O)NCCCN1CCOCC1 | . | . | 4 | 4 | .
O=C(Nc1cc([N+](=O)[O-])ccc1N1CCOCC1)c1ccco1 | 3 | 7 | 6 | 7 | -2
CC(C)(C)c1cc(C(=O)NCC(=O)OCC(=O)c2cccc([N+](=O)[O-])c2)cc(C(C)(C)C)c1 | 35 | 57* | -4 | 34 | -8
Clc1ccc(N=c2ssnc2Cl)nc1 | 12 | 17 | 85* | -2 | 0
COc1ccc(OC(=O)N(C)C[C@@H]2OCc3cn(nn3)CCCC(=O)N([C@@H](C)CO)C[C@H]2C)cc1 | . | . | -3 | 1 | .
CC(=O)N1N=C(c2cccc([N+](=O)[O-])c2)OC1c1ccccc1Cl (stereo unspecified) | 12 | 50* | 11 | 32 | -11
COc1ccc(CC(=O)Nc2nnc(SCC(=O)NCc3ccco3)s2)cc1OC | 5 | 6 | -2 | 4 | -1
O=C1C=CC(=O)N1CCCCCCN1C(=O)C=CC1=O | . | 104* | . | . | .
NS(=O)(=O)c1ccc(NCc2cc(Cl)ccc2OCc2ccccc2F)cc1 | -5 | 54* | 17 | -12 | -3
Cc1cc(C(=O)N2CCCC2(C)C(=O)NCC(C)C)nn1C(C)(C)C (stereo unspecified) | . | . | -2 | 2 | .
N#Cc1ccc(-c2nc3c4ccccc4ccn3c2CC2CCCCC2)cc1 | . | . | 24 | 7 | .
Cc1cccc2nc(-c3ccco3)c(Nc3ccccc3)n12 | 16 | 18 | 0 | 4 | -4
CCOC(=O)/C(=C/c1ccc(OC(F)F)cc1)C1=Nn2c(nnc2-c2ccc(Cl)cc2)SC1 | . | 36 | 48* | 16 | .
O=C(/C=C/c1ccncc1)c1ccc(NC(=O)c2ccccc2F)cc1 | . | 69* | 14 | 40 | .
O=[N+]([O-])c1ccc(S(=O)Cc2ccccc2)c([N+](=O)[O-])c1 (stereo unspecified) | . | 102* | 7 | 92* | .
COc1cc([N+](=O)[O-])c2ncsc2c1 | 6 | -2 | -9 | -5 | 3
COc1ccc(CCNC(=O)CSc2ccc(-c3ccncc3)nn2)cc1 | 0 | 4 | -13 | 1 | -2
COC(=O)CCSc1cc(NCCOC(C)=O)c([N+](=O)[O-])c2nonc12 | 21 | 33 | 2 | 27 | -3
CC(C)S(=O)(=O)c1cnc(-c2ccccn2)nc1N | 8 | 3 | 2 | 1 | -2
CC(C)(C)OC(=O)N[C@@H](Cc1ccccc1)c1nnc(S(=O)(=O)Cc2cccc(F)c2)o1 | 29 | 69* | . | . | 0
C[N+]1=C(/C=C/Nc2ccccc2Cl)C(C)(C)c2ccccc21 | -7 | 23 | -1 | -8 | 1
COc1cc(SSc2cc(OC)cc([N+](=O)[O-])c2N)c(N)c([N+](=O)[O-])c1 | -17 | 54* | 41 | 30 | 0
COc1ccc(N(CC(=O)Nc2cc(C)ccc2C)S(=O)(=O)c2c(C)noc2C)cc1 | -3 | -7 | -6 | -7 | -1
CC(C)c1nc(C#N)c(NCCCn2ccnc2)o1 | 2 | 12 | -8 | 1 | -1
Cc1ccc(SC2=C(N(C)C)C(=O)c3ccccc3C2=O)cc1 | . | 35 | -8 | 17 | .
COc1ccc2cc(C#N)c(SCC(=O)N3CC(=O)Nc4ccccc43)nc2c1 | 5 | -5 | 74* | -2 | -2
O=C(/C=C/c1ccc(O)c(O)c1)c1ccccc1O | 43* | 52* | 6 | 22 | -4
CCC(CO)Nc1ccn2nc(-c3cccc(Cl)c3)cc2n1 (stereo unspecified) | . | . | 8 | 2 | .
CC(C)CC(N)C(=O)OCc1ccc([N+](=O)[O-])cc1 (stereo unspecified) | -2 | -3 | 3 | -2 | -1
C[C@@H](C(=O)Nc1ccc2ccccc2c1)[C@@H]1C[C@@]1(C)[C@@H](NC(=O)c1ccccc1)c1ccccc1 | -15 | 7 | 54* | 2 | 5
